The source made the active and inactive calls. No cut-off for these calls is given here.

The subject of one assay is Ca9-22. Nature of the assay: Cytotoxicity against human Ca9-22 cells after 3 days by MTT assay. It counts as functional, cell-based. Particulars: for IC50: Ca9-22, 72 h. Background: Tetrazolium dyes change colour on reduction, which living cells bring about.
The subject of the next assay is A549. The assay can be described thus: Cytotoxicity against human A549 cells after 3 days by MTT assay. Type of assay: functional, cell-based. The settings on record: for IC50: A549, 72 h.
Assay [1] concerns Arabidopsis thaliana. The assay can be described thus: Estrogenic activity in transgenic Arabidopsis thaliana transfected with pER8:GUS plasmid assessed as beta-glucuronidase expression at 150 to 280 uM after 48 hrs using 4-methylumbelliferyl-beta-D-glucuronide by fluorometric assay. It counts as functional, organism-based. Summed up:
(§1)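 Transgenic Arabidopsis pER8:GUS plants are incubated with or without test compound. GUS expression is quantified by fluorometric assay. 17β-Estradiol is the positive control, run over 0.01–100 μM.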

The subject of a further assay is HepG2. Nature of the assay: Cytotoxicity against human HepG2 cells after 3 days by MTT assay. Type of assay: functional, cell-based.
Assay [2] has as its system Arabidopsis thaliana. Nature of the assay: Estrogenic activity in transgenic Arabidopsis thaliana transfected with pER8:GUS plasmid assessed as beta-glucuronidase expression at 500 uM after 48 hrs using 4-methylumbelliferyl-beta-D-glucuronide by fluorometric assay. It counts as functional, organism-based. Summed up:
as §1

The subject of assay [3] is MCF7. The assay can be described thus: Cytotoxicity against human MCF7 cells after 3 days by MTT assay. It counts as functional, cell-based.
In the next assay the test system is Hep 3B2. Nature of the assay: (§2) Cytotoxicity against human Hep3B cells after 3 days by MTT assay. Type of assay: functional, cell-based.
The test system of a further assay is MDA-MB-231. Nature of the assay: Cytotoxicity against human MDA-MB-231 cells after 3 days by MTT assay. Type of assay: functional, cell-based.
Assay [4] can be described thus: as §2. Type of assay: functional, cell-based, Hep 3B2. Particulars: 72 h.
The subject of assay [5] is MCF7. Nature of the assay: Antiestrogenic activity in human ER-positive MCF7 cells assessed as inhibition of 17beta estradiol-induced secreted alkaline phosphatase activity at 20 nM after 48 hrs by phospha-light reporter chemiluminescence assay. Type of assay: functional, cell-based.
In assay [6] the test system is MCF7. Nature of the assay: Estrogenic activity in human ER-positive MCF7 cells assessed as secreted alkaline phosphatase activity at 20 uM after 48 hrs by phospha-light reporter chemiluminescence assay. Type of assay: functional, cell-based.
Assay [7] deals with MCF7. Nature of the assay: Antiestrogenic activity in human ER-positive MCF7 cells assessed as inhibition of 17beta estradiol-induced cell proliferation at 1 to 20 uM after 48 hrs by MTT assay. Type of assay: functional, cell-based.
Assay [8] relates to MCF7. Nature of the assay: Antiestrogenic activity in human ER-positive MCF7 cells assessed as inhibition of 17beta estradiol-induced secreted alkaline phosphatase activity at 1 to 20 uM after 48 hrs by phospha-light reporter chemiluminescence assay. Type of assay: functional, cell-based.
For assay [9], the system named is MCF7. Nature of the assay: Estrogenic activity in human ER-positive MCF7 cells assessed as secreted alkaline phosphatase activity after 48 hrs by phospha-light reporter chemiluminescence assay. It counts as functional, cell-based.
Assay [10] has as its system MCF7. The assay can be described thus: Antiestrogenic activity in human ER-positive MCF7 cells assessed as inhibition of 17beta estradiol-induced secreted alkaline phosphatase activity at 2 nM after 48 hrs by phospha-light reporter chemiluminescence assay. It counts as functional, cell-based.
The subject of assay [11] is Arabidopsis thaliana. Nature of the assay: Estrogenic activity in transgenic Arabidopsis thaliana transfected with pER8:GUS plasmid assessed as beta-glucuronidase expression after 48 hrs using 4-methylumbelliferyl-beta-D-glucuronide by fluorometric assay. Type of assay: functional. Summed up:
as §1

The test system of assay [12] is MCF7. Nature of the assay: Estrogenic activity in human ER-positive MCF7 cells assessed as secreted alkaline phosphatase activity at 0.01 nM after 48 hrs by phospha-light reporter chemiluminescence assay. It counts as functional, cell-based.

With `Oc1ccc(C[C@@]2(O)COc3cc(O)ccc3[C@@H]2O)cc1`, the result in the assay with Ca9-22, in the assay with A549, in the assay with Arabidopsis thaliana [1], in the assay with HepG2, in the assay with MCF7 [3] and in the assay on Hep 3B2 was inactive. Besides, the outcome with MDA-MB-231 was inactive. Also, the result in the assay on Arabidopsis thaliana [2] was Active.
In assay [4], `COc1cccc2c1C(=O)c1c(O)c3c(c(O)c1C2=O)C[C@@](O)(C(=O)CO)C[C@@H]3O[C@H]1C[C@H](N)[C@H](O)[C@H](C)O1` [DOXORUBICIN] registered an IC50 of 1.03 µM.
Turning to `CC/C(=C(\c1ccccc1)c1ccc(OCCN(C)C)cc1)c1ccccc1`, in the assay on MCF7 [5], the inhibition result was “Active”.
Take `Oc1ccc(C[C@@]2(O)COc3cc(O)ccc3[C@H]2O)cc1`: the result in the assay with Ca9-22, with A549, in the assay on Arabidopsis thaliana [1], in the assay on HepG2, with MCF7 [3] and with Hep 3B2 was inactive. Further, the outcome in the assay with MDA-MB-231 was inactive. The result in the assay on Arabidopsis thaliana [2] was Active.
As for `O=C1C=C2CC3(O)COc4cc(O)ccc4C3=C2C=C1O` (configuration not stated) [BRAZILEIN], the outcome in the assay with MCF7 [6] and in the assay with Arabidopsis thaliana [1] was inactive. Besides, the inhibition entry with MCF7 [7] and with MCF7 [8] was “Active” each time. Moreover, the outcome in the assay with Arabidopsis thaliana [2] was Active. For the same compound, the half-inhibitory concentration (IC50) in assay [4] came out at 12 µM.
As for `O=c1c(-c2ccc(O)cc2)coc2cc(O)cc(O)c12`, the Activity result with MCF7 [9] was “Dose-dependent effect”. Moreover, the inhibition entry in the assay on MCF7 [8] is “Active”.
With `Oc1ccc2c(c1)OC[C@]1(O)Cc3cc(O)c(O)cc3[C@H]21` [BRAZILIN], the result with MCF7 [6] and in the assay on Arabidopsis thaliana [1] was inactive. Further, the inhibition result in the assay with MCF7 [7] and with MCF7 [8] was “Active” in each case. For the same compound, the result in the assay with Arabidopsis thaliana [2] was Active. In addition, in assay [4], the IC50 is 15.9 µM.
Turning to `O=C(c1ccc(OCCN2CCCCC2)cc1)c1c(-c2ccc(O)cc2)sc2cc(O)ccc12`, the inhibition result in the assay with MCF7 [10] was “Active”.
Regarding `C[C@]12CC[C@@H]3c4ccc(O)cc4CC[C@H]3[C@@H]1CC[C@@H]2O`, the Activity result in the assay on Arabidopsis thaliana [11] was “Dose-dependent effect”. The result with MCF7 [12] was Active.
As to `O=C1c2ccc(O)cc2OC[C@@H]1O`, the 50% inhibitory concentration (IC50) in the assay on Ca9-22 was determined as 62.2 µM; in the assay with A549, 80.7 µM; in assay [4] it was 47.2 µM. For the same compound, the result with MCF7 [6], with Arabidopsis thaliana [1], in the assay with HepG2, in the assay on MCF7 [3] and in the assay with MDA-MB-231 was inactive. For the same compound, the result with Arabidopsis thaliana [2] was Active.
For `O=C1c2ccc(O)cc2OC[C@]1(O)Cc1ccc(O)cc1`, the outcome in the assay with Ca9-22, with A549, with HepG2, in the assay on MCF7 [3], in the assay on Hep 3B2 and in the assay on MDA-MB-231 was inactive. In addition, the Activity entry with MCF7 [9] was “Dose-dependent effect”. The result in the assay on MCF7 [6] was Active. Moreover, the MAC in the assay with Arabidopsis thaliana [11] amounted to 10.9 µM.
Turning to `COc1cc(O)ccc1C(=O)/C=C/c1ccc(O)cc1`, the IC50 turned out to be 57.6 µM in the assay with Ca9-22; 32.6 µM in the assay on A549; 7.37 µM with HepG2 (HepG2, 72 h); 51.4 µM in the assay on MCF7 [3] (MCF7, 72 h); 17.9 µM in assay [4]; 44.4 µM in the assay on MDA-MB-231 (MDA-MB-231, 72 h). In the assay with MCF7 [6], the result was Active. Also, in the assay with Arabidopsis thaliana [11], the MAC stood at 2.8 µM.
Turning to `O=c1c(O)coc2cc(O)ccc12`, the result with Ca9-22, with A549, in the assay on HepG2, in the assay with MCF7 [3], in the assay with Hep 3B2 and in the assay with MDA-MB-231 was inactive. The result in the assay on MCF7 [6] was Active. Further, the MAC in the assay on Arabidopsis thaliana [11] came out at 8.8 µM.
With `O=C1c2ccc(O)cc2OC[C@@H]1Cc1ccc(O)c(O)c1`, the result with Ca9-22, in the assay on A549, with HepG2, in the assay with MCF7 [3], in the assay on Hep 3B2 and in the assay with MDA-MB-231 was inactive. The Activity result with MCF7 [9] is “Dose-dependent effect”. Also, the result in the assay on MCF7 [6] was Active. Further, the MAC in the assay on Arabidopsis thaliana [11] stood at 2.7 µM.
Turning to `CC1(C)O[C@H]2c3ccc(O)cc3OC[C@@]2(Cc2ccc(O)c(O)c2)O1`, the outcome in the assay on Ca9-22, with A549, in the assay with Arabidopsis thaliana [1], in the assay with HepG2, with MCF7 [3] and in the assay with Hep 3B2 was inactive. Moreover, the outcome in the assay with MDA-MB-231 was inactive. Besides, the result with MCF7 [6] and in the assay on Arabidopsis thaliana [2] was Active.

As a reminder, the IC50 is the concentration at which inhibition is half-maximal.

The record behind these values is ChEMBL document CHEMBL1914413, “Using the pER8:GUS reporter system to screen for phytoestrogens from Caesalpinia sappan” (J Nat Prod, 2011).
